The target of experiment [1] is T1, C3a anaphylatoxin chemotactic receptor (Homo sapiens, UniProt Q16581).
T1 sequence (Q16581 whole entry): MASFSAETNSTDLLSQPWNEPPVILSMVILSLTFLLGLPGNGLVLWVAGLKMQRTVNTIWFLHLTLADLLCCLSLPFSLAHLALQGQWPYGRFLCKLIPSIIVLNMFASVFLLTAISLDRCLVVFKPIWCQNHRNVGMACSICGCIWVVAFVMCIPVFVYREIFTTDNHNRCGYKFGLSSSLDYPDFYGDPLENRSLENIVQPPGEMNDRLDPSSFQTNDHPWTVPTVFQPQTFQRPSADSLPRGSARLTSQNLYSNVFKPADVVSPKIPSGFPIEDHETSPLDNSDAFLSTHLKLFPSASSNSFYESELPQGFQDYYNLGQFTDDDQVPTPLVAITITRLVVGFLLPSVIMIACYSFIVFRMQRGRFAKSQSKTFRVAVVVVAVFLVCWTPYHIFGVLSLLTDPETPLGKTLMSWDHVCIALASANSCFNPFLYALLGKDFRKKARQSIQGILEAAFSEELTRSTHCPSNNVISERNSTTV
The experiment is described as follows: Displacement of [125I]-C3a from C3AR in HMDMs by scintillation counting method. In general terms: Loss of bound radioactivity is the signal in a displacement assay; it reports binding, not function.

Experiment [2] concerns the target T1, C3a anaphylatoxin chemotactic receptor. Kind of experiment: Agonist activity against C3AR in HMDMs assessed as increase in intracellular calcium release by Fluo-3 AM dye based FLIPR assay relative to 1 uM C3a. In general terms: Calcium assays in cells follow changes in intracellular calcium, usually with a dye or a luminescent sensor.
Experiment [3] has the same target. The experiment is described as follows: Antagonist activity against C3AR in HMDMs assessed as inhibition of C3a-induced intracellular calcium release by Fluo-3 AM dye based FLIPR assay.
Experiment [4] concerns the target T2, C3a anaphylatoxin chemotactic receptor (Homo sapiens) (UniProt Q16581).
T2 sequence (whole entry): T1 sequence (Q16581 whole entry)
The experiment is described as follows: Agonist activity against C3AR in HMDMs assessed as increase in intracellular calcium release up to 100 uM by Fluo-3 AM dye based FLIPR assay. The experiment is classed as functional, cell-based. The procedure, abridged:
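Overnight-plated HMDMs (5 × 10^4/well) loaded with 4 μM Fluo-3 AM for 1 h at 37 °C, washed into HBSS with 2.5 mM probenecid, 20 mM HEPES, pH 7.4; compound range added and Ca2+ fluorescence read ≥60 s (495/520 nm) by FLIPR.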

In experiment [5] the target is T2, C3a anaphylatoxin chemotactic receptor (Homo sapiens). The experiment is described as follows: Agonist activity against C3AR in HMDMs assessed as increase in IL-1beta mRNA expression at 300 nM incubated for 30 mins in presence of 30 mins pre-treatment with 10 uM (2-(2,2-Diphenylethoxy)acetyl)-L-arginine by qRT-PCR method. Summed up:
(§1)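 HMDMs seeded at 1 × 10^6 mL−1, adhered overnight, pretreated with C3aR antagonist (10 μM, 30 min), then stimulated 30 min at 0.3 μM. RNA extracted; qRT-PCR normalized to 18S rRNA; fold change relative to untreated control; mean ± SEM, three independent experiments.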
On the technique in general: Real-time PCR tracks product formation cycle by cycle.

For experiment [6] the target is unchanged. The experiment is described as follows: Agonist activity against C3AR in HMDMs assessed as increase in TNFalpha mRNA expression at 300 nM incubated for 30 mins by qRT-PCR method. The procedure, abridged:
(§2)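 HMDMs (CSF-differentiated CD14+ blood monocytes, day 7) seeded at 1 × 10^6 mL−1 and adhered overnight, then stimulated 30 min at 0.3 μM. RNA extracted; qRT-PCR normalized to 18S rRNA; fold change relative to untreated control; mean ± SEM of three independent experiments.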

The target is the same in experiment [7]. Kind of experiment: Agonist activity against C3AR in HMDMs assessed as increase in CCL3 mRNA expression at 300 nM incubated for 30 mins in presence of 30 mins pre-treatment with 10 uM (2-(2,2-Diphenylethoxy)acetyl)-L-arginine by qRT-PCR method. The procedure, abridged: as §1
Experiment [8] deals with T3, C5a anaphylatoxin chemotactic receptor 1 (Homo sapiens) (UniProt P21730).
T3 sequence (whole entry): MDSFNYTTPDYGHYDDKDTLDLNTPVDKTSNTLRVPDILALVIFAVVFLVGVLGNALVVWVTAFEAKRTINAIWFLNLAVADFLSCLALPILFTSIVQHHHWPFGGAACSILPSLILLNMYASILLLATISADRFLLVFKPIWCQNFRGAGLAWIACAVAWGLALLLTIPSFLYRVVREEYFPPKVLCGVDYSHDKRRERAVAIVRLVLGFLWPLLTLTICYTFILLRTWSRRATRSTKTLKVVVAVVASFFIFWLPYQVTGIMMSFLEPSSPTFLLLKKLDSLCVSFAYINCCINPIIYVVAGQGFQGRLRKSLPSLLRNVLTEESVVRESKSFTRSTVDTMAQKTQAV
The experiment is described as follows: Displacement of [125I]-C5a from C5AR in HMDMs 20 uM by scintillation counting method.

In experiment [9] the target is T2, C3a anaphylatoxin chemotactic receptor (Homo sapiens). Kind of experiment: Agonist activity against C3AR in HMDMs assessed as increase in CCL3 mRNA expression at 300 nM incubated for 30 mins by qRT-PCR method. The procedure, abridged:
as §2

Experiment [10] has the same target. Kind of experiment: Agonist activity against C3AR in C3a desensitized HMDMs assessed as increase in intracellular calcium release at 10 uM added 5 mins post C3a-induced desensitization by Fluo-3 AM dye based FLIPR. Type of experiment: functional, cell-based. The procedure, abridged:
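HMDMs desensitized with 300 nM C3a at t0, then given test agonist at 10 μM; calcium signal monitored on FLIPR after Fluo-3 AM loading (4 μM, 1 h, 37 °C) in HBSS with 2.5 mM probenecid, 20 mM HEPES, pH 7.4; excitation 495, emission 520 nm.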

Experiment [11] has the same target. The experiment is described as follows: Agonist activity against C3AR in HMDMs assessed as increase in TNFalpha mRNA expression at 300 nM incubated for 30 mins in presence of 30 mins pre-treatment with 10 uM (2-(2,2-Diphenylethoxy)acetyl)-L-arginine by qRT-PCR method. The procedure, abridged: as §1
Experiment [12] shares this target. The experiment is described as follows: Agonist activity against C3AR in HMDMs assessed as increase in IL-1beta mRNA expression at 300 nM incubated for 30 mins by qRT-PCR method. Summed up: as §2
Experiment [13] has the same target.
For experiment [14] the target is unchanged. This is another data set of the same source.

15 compounds from ChEMBL document CHEMBL3352379, “Potent heterocyclic ligands for human complement c3a receptor” (J Med Chem, 2014) can be followed below.

Activity calls are given as the source filed them. The rule behind the calls is not given here. Where only a bound is given, the exact number is not on record here.

What is called IC50 is the concentration at which inhibition is half-maximal. For orientation: EC50 means the midpoint of the concentration-response curve.

In turn, `Cc1c(C(=O)N[C@@H](CCCNC(=N)N)C(=O)O)nc(C(c2ccccc2)c2ccccc2)n1C` returned an IC50 in experiment [1] of 31 nM. The EC50 in experiment [2] worked out at 40 nM.

Take `N=C(N)NCCC[C@H](NC(=O)c1nc(C(c2ccccc2)c2ccccc2)no1)C(=O)O`: the IC50 is 12 nM in experiment [1] and 1000 nM in experiment [3].

For the compound `N=C(N)NCCC[C@H](NC(=O)COCC(c1ccccc1)c1ccccc1)C(=O)O`, the results for the IC50 in [1] and in [3] were 10 nM and 1260 nM, respectively. In addition, the outcome in experiment [4] was inactive.

`N=C(N)NCCC[C@H](NC(=O)c1nnc(C(c2ccccc2)c2ccccc2)o1)C(=O)O`: the figures for the IC50 in experiment [1] and in experiment [3] were 967 nM and 19000 nM, respectively.

Take `Cc1[nH]c(C(c2ccccc2)c2ccccc2)nc1C(=O)N[C@@H](CCCNC(=N)N)C(=O)O`: in [1], the IC50 came out at 10 nM. The result in experiment [5], in experiment [7], in [10] and in [11] was inactive. The outcome in [6], in [9] and in experiment [12] was Active. The inhibition result in experiment [8] was “inactive”. Moreover, the EC50 in experiment [2] is 25.1 nM.

Consider `Cc1oc(C(c2ccccc2)c2ccccc2)nc1C(=O)N[C@@H](CCCNC(=N)N)C(=O)O`, for which the IC50 in [1] was determined as 11 nM. The pEC50 result in experiment [13] was “Active”.

On to `N=C(N)NCCC[C@H](NC(=O)c1noc(C(c2ccccc2)c2ccccc2)n1)C(=O)O`, for which the concentration for half-maximal inhibition (IC50) is 54 nM in experiment [1] and 1000 nM in [3].

Turning to `N=C(N)NCCC[C@H](NC(=O)CNCC(c1ccccc1)c1ccccc1)C(=O)O`, the IC50 in [1] amounted to 150 nM. Besides, the outcome in [4] was inactive.

For `N=C(N)NCCC[C@H](NC(=O)c1oc(C(c2ccccc2)c2ccccc2)nc1-c1ccccc1)C(=O)O`, the figures for the IC50 in [1] and in [3] were 110 nM and 2000 nM, respectively.

With `N=C(N)NCCC[C@H](NC(=O)c1nc(C(c2ccccc2)c2ccccc2)[nH]c1-c1ccccc1)C(=O)O`, in [1], the IC50 amounted to 87 nM. Besides, the EC50 in [2] is greater than 31600 nM.

`N=C(N)NCCC[C@H](NC(=O)CSCC(c1ccccc1)c1ccccc1)C(=O)O` came in with an IC50 in experiment [1] of 8 nM. The outcome in [4] was inactive.

As for `Cc1nc(C(c2ccccc2)c2ccccc2)oc1C(=O)N[C@@H](CCCNC(=N)N)C(=O)O`, the half-inhibitory concentration (IC50) in [1] was 100 nM; in experiment [3], 3980 nM.

For the compound `N=C(N)NCCC[C@H](NC(=O)c1coc(C(c2ccccc2)c2ccccc2)n1)C(=O)O`, the IC50 in experiment [1] was 19 nM.

In the case of `Cc1nc(C(c2ccccc2)c2ccccc2)n(C)c1C(=O)N[C@@H](CCCNC(=N)N)C(=O)O`, in [1], the IC50 was 1140 nM. In addition, the pEC50 result in experiment [13] is “inactive”. Besides, the pIC50 entry in experiment [14] was “inactive”.

`N=C(N)NCCC[C@H](NC(=O)CCCC(c1ccccc1)c1ccccc1)C(=O)O` registered a half-inhibitory concentration (IC50) in experiment [1] of 96 nM. The outcome in experiment [4] was inactive.
